DENV2 CPE = inhibitors of DENV2 cytopathic effect | 350,000 tested, 1.7% active | AID 651640 | CPE inhibition, % at 9.99 µM | DENV2-infected cells, cytopathic effect rescue, plate reader; in the data active means CPE inhibition above about 20%, passing the limit was not always enough; tested in BHK-21 cells;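 further: 0% = median of neutral control wells and 100% = median of positive control wells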
Statin myotox sup = protects C2C12 myotubes from simvastatin toxicity; rescue of ATP level, % at 7.49 µM; 330,000 tested, 0.78% active; ATP luminescence, 48 h; scaled: DMSO 0, geranylgeraniol control 100;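 active means mean ATP rescue above about 67%, or every replicate alone reaching that limit, limit read from the data, passing the limit was not always enough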;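 further: myotubes were challenged with 10 µM simvastatin during compound exposure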
XiGFP reactiv = activators of X-chromosome reactivation in mouse fibroblasts; XiGFP mouse fibroblasts, % GFP-positive cells imaging, 3 d; cells co-treated with 5-aza-dC sensitizer; scaled so ellipticine positive control = 100%; activation, % at 7.58 µM; 360,000 tested, 0.055% active; AID 743238;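 active means mean normalized replicate activation at least 10% and every replicate at or above 10%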;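 further: 0% = median of on-plate neutral control wells and 100% = ellipticine 6 µM median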
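assay system = SV40-immortalized XiGFP fibroblast cells, line 68-5-11 | buffer or medium = DMEM plus 5-aza-dC sensitizer | doses = single-point pinned compound dosing | times = 3-day compound exposure, then 15 min fixation at room temperature | benchmarks = positive control ellipticine, 6 µM final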
Cneo AK release = causes C. neoformans cell lysis | 360,000 tested, 0.2% active | lysis activity, % at 15 µM | adenylate kinase release luminescence, 4 h; normalised: neutral wells 0, clomiphene wells 100;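 active means mean lysis activity across replicates of at least 80%, whatever share of replicates individually reach that level; inactive means mean lysis activity below 80%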
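Assay system: log-phase C. neoformans yeast / Quantity: yeast cell density of 5 × 10^6 cells/mL / Medium: fresh YPD growth medium / Compound: single dose / Timing: static 4 h at 37 °C with compound, 1 h detection / Measured by: adenylate kinase release luminescence / Read-out: lysis from increased AK signal / Benchmarks: Clomiphene as positive lysis control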
* marks the source's active call; other numbers are inactive results; u = inconclusive; x = not tested or not shown; ! = repeats disagree. Most compounds without a hit are left out; they make up all but 2.1% or so of the library.

SMILES	DENV2 CPE	Statin myotox sup	XiGFP reactiv	Cneo AK release
CCC(C)(C)C1CCc2[nH]nc(C(=O)NCc3ccccn3)c2C1 (stereo not given)	77.0*	-9.5	0.0	3.2
CCCNC(=O)N1[C@H](CO)[C@H](c2ccccc2)[C@@H]1CNC(=O)C1CCCC1	22.1*	x	0.0	x
O=C(C[C@@H]1C[C@@H]2c3cc(NS(=O)(=O)c4ccc(F)cc4)ccc3O[C@@H]2[C@@H](CO)O1)NCC1CC1	-3.9	-0.3	0.1	1.0
CCN(CC)C(=O)c1ccc(NS(=O)(=O)c2ccccc2)cc1	x	103.3*	x	-1.1
OC[C@@H]1[C@H](c2ccc(-c3ccc(F)cc3)cc2)[C@H]2CN(Cc3ccccn3)CCCCN12	32.7*	x	0.0	0.5
Cc1ccc(NC(=O)C(=O)NCC2CCCN2S(=O)(=O)c2cccs2)cc1 (stereo not given)	37.8*	-1.6	0.1	0.1
C[C@@H]1CN([C@H](C)CO)C(=O)c2cccc(N(C)C)c2O[C@@H]1CN(C)C(=O)NC1CCCCC1	-4.9	-7.3	-0.4	-0.4
COC(=O)c1ccc(/C=C2/SC(=S)N(CCC(=O)N3CCOCC3)C2=O)cc1	u	71.2*	0.0	5.1
CC(C)NC(=O)Nc1ccc2c(c1)C(=O)N([C@@H](C)CO)C[C@@H](C)[C@@H](CN(C)S(C)(=O)=O)OCCCC[C@@H](C)O2	-5.1	x	0.0	-1.9
Cc1cc(C)cc(N(C(C)C(=O)NCCC2=CCCCC2)S(C)(=O)=O)c1 (stereo not given)	2.1	93.2*	x	2.0
CC(C)C[C@@H](CO)NS(=O)(=O)c1c(F)cccc1F	49.3*	7.8	-0.2	-0.8
COc1ccc(NC(=O)Nc2ccc3c(c2)C(=O)N([C@@H](C)CO)C[C@H](C)[C@@H](CN(C)C(=O)C2CCCCC2)OCCCC[C@H](C)O3)cc1	39.4*	40.5	0.0	3.3
CCC(=O)c1ccc(OCc2ccccc2)c(OC)c1	x	14.5	x	x
COC(=O)C[C@@H]1CC[C@@H]2[C@H](COc3ccc(NS(C)(=O)=O)cc3C(=O)N2C)O1	-2.4	-0.7	0.0	-0.8
Nc1sc(-c2ccccc2)cc1C(=O)NCCN1CCOCC1	25.9*	x	0.0	x
O=C1C(=Cc2ccccn2)CCc2ccccc21	38.1*	5.5	-0.2	-2.3
CCCC(=O)N1CC2(CCN(C(=O)Nc3cccc(F)c3)CC2)c2c(n(C)c3cc(OC)ccc23)[C@@H]1CO	12.5	x	0.0	x
C[C@H]1CN([C@@H](C)CO)S(=O)(=O)c2ccc(-c3cncnc3)cc2O[C@@H]1CN(C)C(=O)C1CCC1	10.1	1.8	0.0	0.9
CCOc1ccccc1Nc1nc(N)nc(Cl)c1CC	13.6	106.6*	0.4	-2.4
O=C(c1ccc2nccnc2c1)N1CCN(c2ccccc2)CC1	35.4*	-0.4	0.2	3.7
C[C@@H]1CN([C@H](C)CO)C(=O)c2cc(C#CCc3ccccc3)cnc2O[C@H]1CN(C)Cc1cccnc1	14.4	9.6	-1.2	1.8
COc1ccc(CN(C)C[C@H]2OCCCC[C@H](C)Oc3ccc(NC(=O)CCC(F)(F)F)cc3C(=O)N([C@@H](C)CO)C[C@H]2C)cc1	-2.8	x	0.1	-2.4
COc1ccc2c3c([nH]c2c1)[C@@H](CO)N(C(=O)c1ccccc1)CC31CCN(C)CC1	31.0*	x	0.9	x
COc1ccc(S(=O)(=O)Nc2ccc3c(c2)C(=O)N([C@H](C)CO)C[C@H](C)[C@@H](CN(C)C(=O)Nc2ccc4c(c2)OCO4)OCCCC[C@@H](C)O3)cc1	-0.4	x	0.0	-1.2
CO[C@H]1CN(C)C(=O)c2cc(NC(=O)c3ccc4c(c3)OCO4)ccc2OC[C@@H](C)N(CCC(F)(F)F)C[C@@H]1C	-8.6	20.2	0.0	-3.1
CCC(=O)N1[C@@H](CO)[C@@H](c2ccc(-c3cccc(OC)c3)cc2)C12CN(C(C)=O)C2	0.5	x	0.0	x
C/C=C/c1ccc2c(c1)O[C@H](CN(C)S(=O)(=O)c1ccccc1)[C@H](C)CN([C@@H](C)CO)S2(=O)=O	-2.6	9.8	-1.1	89.9*
COc1ccc(-c2csc(C(NC(C)=O)c3cccc(F)c3)n2)cc1 (stereo not given)	-6.7	76.1*	0.1	-0.9
COC(=O)c1ccc2nc(-c3ccc(C#N)cc3)c(Cc3cccc(F)c3)n2c1	40.9*	-5.4	0.2	-0.8
C[C@H]1CN([C@@H](C)CO)C(=O)CCCn2cc(nn2)CO[C@H]1CN(C)C(=O)NC1CCCC1	17.0	-23.0	0.2	-6.4

Screening results as filed in PubChem.
